# Source: PubChem BioAssay
# GPR7 antagonist – GPR7 receptor antagonists, primary screen, cell-based, fluorescence, single concentration. GPR7-expressing cells, fluorescence antagonist assay. 290,000 compounds, 1.1% hits. AID 1861, 2009. Neuropeptides B/W receptor type 1 (Homo sapiens), P48145. inhibition, % at 4.4 µM; in the data active = inhibition above about 16%, passing the limit was not always enough;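 also: cells stimulated with the agonist NPW; 0% = agonist with vehicle and 100% = vehicle without agonist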
# Target sequence (P48145 whole entry, looked up): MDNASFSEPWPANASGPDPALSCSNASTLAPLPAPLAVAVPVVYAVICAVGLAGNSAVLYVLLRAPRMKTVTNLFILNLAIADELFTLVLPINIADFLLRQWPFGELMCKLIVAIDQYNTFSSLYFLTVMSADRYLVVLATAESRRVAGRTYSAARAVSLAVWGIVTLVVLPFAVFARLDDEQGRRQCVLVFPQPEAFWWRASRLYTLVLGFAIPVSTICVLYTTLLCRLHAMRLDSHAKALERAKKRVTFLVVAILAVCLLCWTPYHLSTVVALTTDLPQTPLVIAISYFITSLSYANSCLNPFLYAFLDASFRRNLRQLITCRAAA
# TAAR1 agonist – human TAAR1 agonists, primary screen, Fluo-8 calcium fluorescence, CHO RD-HGA16 cells; Trace amine-associated receptor 1 (Homo sapiens), Q96RJ0; vehicle wells 0%, saturating PEA agonist 100%; activation, % at 3 µM; 360,000 compounds, 0.99% hits;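 active = activation above the mean activation of all test compounds in the run plus 3 SD, cut at about 38% in these data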
# Target sequence (Q96RJ0 whole entry, looked up): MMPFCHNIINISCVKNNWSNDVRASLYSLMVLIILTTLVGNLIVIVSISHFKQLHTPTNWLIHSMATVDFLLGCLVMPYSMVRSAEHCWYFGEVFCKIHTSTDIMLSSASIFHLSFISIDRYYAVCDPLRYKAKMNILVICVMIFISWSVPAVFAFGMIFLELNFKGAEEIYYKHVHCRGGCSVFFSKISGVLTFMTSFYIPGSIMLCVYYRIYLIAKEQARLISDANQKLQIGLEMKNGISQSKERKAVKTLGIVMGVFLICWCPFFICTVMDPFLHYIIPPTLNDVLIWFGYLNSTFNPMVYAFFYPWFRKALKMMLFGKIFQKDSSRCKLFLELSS
#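 System: CHO-derived RD-HGA16 cells with stable Gα16 and human TAAR1. Times: 17-24 h plating, Fluo-8 75 min 37 °C, 30 min RT. Measured by: calcium-sensitive Fluo-8 signal, excitation 470-495, emission 515-575 nm. Read-out basis: % activation relative to PEA EC100 response. Control set: DMSO and PEA EC100. Repeats: no replicates (n 1).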
# CHO parental Ca – ATP-evoked calcium signal inhibitors, parental CHO, primary screen, counter-screen for OX1R antagonist project, cell-based, fluorescence, Fluo-8 calcium dye. parental CHO-K1, ATP-induced calcium, Fluo-8 fluorescence. inhibition, % at 5.6 µM. 330,000 compounds, 0.63% hits. AID 463079, 2010;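 active = inhibition above that plate's mean sample inhibition plus 3 SD, cut at about 26% in these data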;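 also: 0% = ATP-challenged DMSO wells and 100% = DMSO wells without ATP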
#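 test system = CHO parental line | reagent = ATP stimulus | measured by = intracellular calcium via Fluo-8 no-wash fluorescent dye | control set = ATP and no-ATP DMSO wells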
# TAAR1 antag – human TAAR1 antagonists, primary screen, Fluo-8 calcium fluorescence, CHO RD-HGA16 cells; 360,000 compounds, 1.5% hits; Trace amine-associated receptor 1 (Homo sapiens), Q96RJ0; antagonist; inhibition, % at 3 µM;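 active = inhibition above a per-plate cutoff, the mean inhibition of test compounds on that plate plus 3 SD, cut at about 49% in these data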;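 also: 0% = DMSO plus EC80 beta-PEA response and 100% = DMSO alone without agonist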
#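 System: CHO RD-HGA16 cells bearing hTAAR1. Reagent: EC80 β-phenethylamine stimulus. Schedule: seeding 17-24 h prior, 75-min 37 °C, 30-min RT dye loading. Signal: Fluo-8 intracellular calcium dye fluorescence, real-time kinetic reads. Read-out: % inhibition from peak post-agonist over basal fluorescence ratio. Benchmarks: vehicle wells and EC80 agonist wells. Replicates: n of 1.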
# OX1R antag-1 – antagonists of human orexin 1 receptor (OX1R) | Orexin/Hypocretin receptor type 1 (Homo sapiens), O43613 | OX1R-expressing cells, FRET antagonist read-out | inhibition, % at 6.6 µM | 330,000 compounds, 1.8% hits | AID 485270, 2010; in the data active = inhibition mostly above about 38%, no sharp cut-off; inactive = mostly below about 40%;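 also: 0% = agonist challenge alone and 100% = reference antagonist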
# OX1R antag-2 – OX1R (HCRTR1) antagonists, primary screen, fluorescence, CHO/OX1R cells, Fluo-8 calcium, orexin A; Orexin/Hypocretin receptor type 1 (Homo sapiens), O43613; Fluo-8 calcium fluorescence; inhibition, % at 5 µM; 330,000 compounds, 0.43% hits;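 active = inhibition above its plate's threshold, mean inhibition of all tested compounds on the plate plus 3 SD, cut at about 37% in these data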;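 also: 0% = orexin A challenge wells and 100% = SB-334867-A antagonist wells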
# GPR7 antag cf – GPR7 receptor antagonists, confirmation, cell-based, fluorescence, single concentration; shares compounds with GPR7 antagonist; AID 1952, 2009; GPR7-expressing cells, calcium fluorescence antagonist mode; inhibition, % at 4.4 µM; 2,400 compounds, 52% hits; in the data active = inhibition above about 24%;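 also: stimulated with the GPR7 agonist NPW; 0% = agonist plus vehicle and 100% = vehicle alone without agonist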
# MCHR1 antag – MCHR1 antagonists in cells, counter-screen for GPR7 antagonist project, cell-based, fluorescence, human | shares compounds with GPR7 antagonist | MCHR1-expressing cells, fluorescence antagonist assay | inhibition, % at 4.4 µM | 2,400 compounds, 62% hits | AID 2148, 2009; in the data active = inhibition above about 22%;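 also: 0% = vehicle with agonist and 100% = vehicle without agonist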
# OX1R Fluo8 conf – OX1R (HCRTR1) antagonists, confirmation, fluorescence, CHO/OX1R cells, Fluo-8 calcium, orexin A; shares compounds with OX1R antag-2; orexin A calcium Fluo-8 fluorescence; inhibition, % at 5 µM; 1,100 compounds, 38% hits; AID 492963, 2010; in the data active = inhibition above about 29%;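 also: 0% = agonist challenge alone and 100% = reference antagonist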
# CHO Ca counter – ATP-evoked calcium inhibition in parental CHO, counter-screen for OX1R antagonist project, cell-based, fluorescence, CHO-K1, triplicate; shares compounds with OX1R antag-2; ATP-induced calcium, Fluo-8 fluorescence; inhibition, % at 5.6 µM; 1,100 compounds, 9.3% hits; AID 492965, 2010;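 active = inhibition above a per-plate limit, the mean inhibition of that plate's test compounds plus 3 SD, cut at about 25% in these data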;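 also: 0% = ATP challenge with DMSO and 100% = DMSO without ATP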
# TAAR1 ag conf – human TAAR1 agonists, retest of hits, confirmation, Fluo-8 calcium fluorescence, CHO RD-HGA16 cells. shares compounds with TAAR1 agonist. scaled: DMSO 0%, maximal phenethylamine 100%. activation, % at 3 µM. 2,400 compounds, 82% hits. AID 651783, 2012;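 active = activation above a cutoff set at the run's mean compound activation plus 3 SD, cut at about 39% in these data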
# Ga16 nonsel ag – nonselective calcium mobilization agonists, CHO-Ga16 cells, counter-screen for hTAAR1 agonist project, cell-based, fluorescence, CHO-Ga16 parental line; shares compounds with TAAR1 agonist; Fluo-8 calcium fluorescence; normalized to maximal ATP response, DMSO zero; activation, % at 3 µM; 2,400 compounds, 50% hits;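 active = activation above the run cutoff, the mean activation over all tested wells plus 3 SD, cut at about 12% in these data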;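 also: 0% = DMSO wells and 100% = maximal ATP response on the peak over basal ratio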
# TAAR1 desens – TAAR1 desensitization by agonist hits, confirmation, counter-screen for TAAR1 agonist project, cell-based, fluorescence, tachyphylaxis | inhibition, % at 3 µM | shares compounds with TAAR1 agonist | AID 651951, 2012 | 2,400 compounds, 46% hits | CHO RD-HGA16 hTAAR1, Fluo-8 calcium, beta-PEA response inhibition;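 active = inhibition above the run cutoff, the mean inhibition of all test compounds plus 3 SD, cut at about 49% in these data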;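 also: beta-PEA stimulus applied at its EC80; loss of beta-PEA calcium signal after compound pretreatment read as receptor desensitization; 0% = DMSO with beta-PEA at EC80 and 100% = DMSO alone without agonist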
# Ga16 nonsel ant – inhibition of ATP-evoked calcium response in CHO-Ga16 cells, counter-screen for TAAR1 agonist project, cell-based, fluorescence | 2,400 compounds, 39% hits | CHO-Ga16 ATP-induced calcium, Fluo-8 fluorescence | AID 651952, 2012 | shares compounds with TAAR1 agonist | inhibition, % at 3 µM;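 active = inhibition above the plate's mean compound inhibition plus 3 SD, computed per plate, cut at about 22% in these data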;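 also: 0% = EC80 ATP with DMSO and 100% = DMSO wells without ATP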
# Active calls of the source: *; · = no result given. Compounds with a hit are over-represented: about 4.5% of the library has one in this group of screens.
SMILES,GPR7 antagonist,TAAR1 agonist,CHO parental Ca,TAAR1 antag,OX1R antag-1,OX1R antag-2,GPR7 antag cf,MCHR1 antag,TAAR1 ag conf,Ga16 nonsel ag,TAAR1 desens,Ga16 nonsel ant,others
CN1CCN(NS(=O)(=O)c2ccc(Cl)cc2)CC1,-11,-1,6,-1,18,-10,·,·,·,·,·,·,
CCCCc1ccc(N/C(N)=N/c2nc(C)cc(C)n2)cc1,97*,161*,70*,107*,24,89*,93*,103*,131*,90*,107*,96*,
CCOC(=O)/C(=C/C=C1\Sc2cc(C)c(C)cc2N1CC)C(C)=O,24*,378*,·,107*,·,·,38*,76*,160*,126*,91*,84*,
COc1ccccc1-n1c(SCC(N)=O)nnc1-c1ccc(S(=O)(=O)N2CCCCC2)cc1,39*,52*,-8,-4,10,-14,42*,16,27,9,20,24*,
Cc1cccc(NC(=S)NC(=O)Cc2ccccc2)c1C,24*,82*,·,65*,·,·,34*,18,77*,55*,46,32*,
COc1ccc([N+](=O)[O-])cc1NS(=O)(=O)c1ccc(C)cc1,-5,2,0,3,9,-9,·,·,·,·,·,·,
CCCC1(c2ccccc2)NC(=O)N(CC(=O)c2[nH]c(C)c(C(=O)OCC)c2C)C1=O (stereo unspecified),22*,78*,-13,43,-15,5,27*,45*,52*,16*,55*,29*,
CCCCCCCCCCOC(=O)Cn1c(COc2ccccc2OC)[n+](C)c2ccccc21,53*,66*,84*,90*,32,77*,98*,107*,79*,91*,94*,100*,
O=C(COc1ccc(Br)cc1CNCCc1ccccc1)NCc1ccccc1,31*,94*,-1,69*,-2,-27,40*,54*,89*,25*,80*,43*,
Nc1sc2c(c1C(=O)c1ccccc1)CCCC2,-5,-1,-11,-8,12,-19,·,·,·,·,·,·,
O=C(NCC1CCN(Cc2ccccc2F)CC1)Nc1cccc(Br)c1,25,14,-5,-9,6,-9,·,·,·,·,·,·,
O=C(NCCC1=CCCCC1)c1coc(=O)c(Br)c1,33*,62*,-10,14,16,-30,14,24*,48*,1,2,-1,
Cc1cccc(N/C(N)=N/c2nc(C)cc(C)n2)c1,28*,58*,23,56*,14,17,39*,54*,80*,43*,81*,53*,
O=C(Nc1cccc(S(=O)(=O)Nc2ccc(SC(F)F)cc2)c1)C1CCC1,·,6,6,18,17,37,·,·,·,·,·,·,OX1R Fluo8 conf=3;CHO Ca counter=-2
COc1cccc(NC(=S)NC(=O)Cc2ccc(Cl)cc2)c1,35*,93*,9,84*,-2,9,64*,41*,124*,83*,91*,69*,
Cc1cccc(OCCCC(=O)Nc2ccc(Cl)c(S(=O)(=O)N3CCOCC3)c2)c1,·,7,-12,27,7,35,·,·,·,·,·,·,OX1R Fluo8 conf=7;CHO Ca counter=8
COc1ccccc1C(=O)COC(=O)c1ccc(N(C)C)cc1,-11,8,0,23,34,30,·,·,·,·,·,·,OX1R Fluo8 conf=9;CHO Ca counter=19
COc1ccccc1NC(=S)NC(=O)Cc1ccc(Cl)cc1,54*,125*,24,107*,5,10,31*,37*,126*,89*,101*,73*,
Cc1ccc2cccc(OCc3cccc([N+](=O)[O-])c3)c2n1,1,17,-29,6,7,-27,·,·,·,·,·,·,
Fc1cccc(C[n+]2csc3ccccc32)c1,13,17,21,20,12,3,·,·,·,·,·,·,
CC(C)(C)c1cc(CNC(=O)C2CCC(=O)N(Cc3ccccc3F)C2)[nH]n1 (stereo unspecified),·,1,·,-1,·,·,·,·,·,·,·,·,
CCN(CC(=O)Nc1ccc(OC)cc1)C(=O)c1ccc(OCc2c(C)noc2C)cc1,·,2,·,-16,·,·,·,·,·,·,·,·,
CCC(C)NCCOc1ccc(C(C)(C)c2ccccc2)cc1 (stereo unspecified),22*,54*,3,-7,-7,-6,27*,30*,69*,39*,34,26*,
COc1ccccc1CC(=O)N1CCN(c2cccc(Cl)c2)CC1,1,2,16,13,23,-16,·,·,·,·,·,·,
Cc1cccc(C(=O)NC(=S)Nc2ccccc2C(=O)O)c1,-24,0,-10,16,8,-19,·,·,·,·,·,·,
